Converted amounts (≈) assume the structure as drawn. The source made the active and inactive calls. The calls are words filed in the database; no cut-off is given here.

Data set [1] in a line: Plasma concentration in rat at 1 mg/kg, ip after 4 hrs. Format: ADME, organism-based. The gist of the method:
(§1)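 Rats dosed intraperitoneally at 1, 3 and 10 mg/kg and intravenously at 0.5 mg/kg. Solubilizing vehicle was aqueous DMSO. Plasma concentrations followed over time up to 12 h. Bioavailability derived from ip exposure relative to the iv dose.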

A short description of data set [2]: Solubility in 10% DMSO in water. Format: physicochemical. The note with it: buffer. The gist of the method: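 Compound dissolved in DMSO without basification, then diluted with water to 10% DMSO at 1 mg/mL. Solubility was judged by the absence of precipitation on dilution.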
Data set [3] has as its target T1, P2Y purinoceptor 14 (Homo sapiens, UniProt Q15391).
T1 sequence (Q15391 whole entry): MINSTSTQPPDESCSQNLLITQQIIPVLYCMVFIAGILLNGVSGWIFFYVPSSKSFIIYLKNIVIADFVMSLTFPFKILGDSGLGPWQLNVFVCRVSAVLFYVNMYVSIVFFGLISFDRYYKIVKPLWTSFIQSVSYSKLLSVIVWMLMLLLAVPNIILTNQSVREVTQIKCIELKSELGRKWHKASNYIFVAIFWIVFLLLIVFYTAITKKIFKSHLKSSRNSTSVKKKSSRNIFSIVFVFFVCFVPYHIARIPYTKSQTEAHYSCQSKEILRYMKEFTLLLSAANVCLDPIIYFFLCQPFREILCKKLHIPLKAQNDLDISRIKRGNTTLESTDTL
In words: cell-based.

In data set [4] the target is T2, P2Y purinoceptor 14 (Mus musculus, UniProt Q9ESG6).
T2 sequence (Q9ESG6 whole entry): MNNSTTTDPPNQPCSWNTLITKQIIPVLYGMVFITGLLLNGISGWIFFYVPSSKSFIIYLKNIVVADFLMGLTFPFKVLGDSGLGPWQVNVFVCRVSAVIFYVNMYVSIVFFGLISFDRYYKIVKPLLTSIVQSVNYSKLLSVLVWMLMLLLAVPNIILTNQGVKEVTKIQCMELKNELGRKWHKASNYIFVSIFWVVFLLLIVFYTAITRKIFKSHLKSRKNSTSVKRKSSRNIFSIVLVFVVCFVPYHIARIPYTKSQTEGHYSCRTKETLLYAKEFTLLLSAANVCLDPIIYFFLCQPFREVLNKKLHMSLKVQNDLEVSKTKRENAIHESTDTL
In words: Inhibition of MRS4174 binding to mouse P2Y14R expressed in HEK293 cells pre-incubated for 30 mins before MRS4174 addition and further incubated for 30 mins by flow cytomtery based competitive fluorescence assay. Format: cell-based. The gist of the method: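 Competitive whole-cell binding in HEK293 cells stably expressing N-terminally HA-tagged mouse P2Y14R, grown in a 24-well plate to 80–90% confluency. Antagonist given at 1 nM–100 μM in serum-containing EMEM for 30 min at 37 °C, then tracer added at 20 nM final for 30 min.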

The nature of data set [5]: Half life in human liver microsomes. The class given is ADME, Microsome.
Data set [6] concerns the target T1, P2Y purinoceptor 14. Put plainly: cell-based. This is another data set of the same source.
Data set [7] has as its system HepG2. Put plainly: Toxicity in human HepG2 cells. The class given is cell-based.
Data set [8] is described as follows: Cmax in rat at 10 mg/kg, ip after 3 to 4 hrs. Format: ADME, organism-based. Set-up: dose 10 mg/kg, route intraperitoneal. Conditions: in vivo. The procedure, abridged:
as §1

Data set [9] is described as follows: Half life in mouse liver microsomes. The class given is ADME, Microsome. Background: Liver microsomes are a subcellular fraction often used to study metabolism.
The nature of data set [10]: Drug level in rat at 10 mg/kg, ip after 12 hrs. The note with it: in vivo. The class given is ADME, organism-based. The procedure, abridged: as §1
Data set [11] is described as follows: Lipophilicity, change in Constant K of the compound by RP-HPLC analysis relative to PPTN. Format: physicochemical. The procedure, abridged: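 Lipophilicity taken from reversed-phase HPLC retention time on a C18 column. Elution used a 20 min gradient of 10 to 100% acetonitrile in 10 mM triethylammonium acetate. Reported as Δk against the reference antagonist.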

Data set [12] in a line: Aqueous solubility at pH 4 by pION method. The class given is physicochemical. Conditions: aqueous, read-out: solubility. The gist of the method: (§2)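 Equilibrium aqueous solubility measured by the pION method at pH 4.0 and at pH 7.4, in μg/mL; mean ± SD.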
A short description of data set [13]: Bioavailability in rat at 1 to 10 mg/kg, ip. Format: ADME, organism-based. Conditions: in vivo. The procedure, abridged:
as §1

The nature of data set [14]: Plasma concentration in rat at 1 mg/kg, ip after 2 hrs. Format: ADME, organism-based. The gist of the method:
as §1

Data set [15] concerns Mus musculus. In words: Antiasthmatic activity in Aspergillus oryzae protease-mediated C57BL/6J mouse model of allergic asthma assessed as reduction in eosinophil infiltration in bronchoalveolar lavage fluid at 10 mg/kg, ip dosed 30 mins before OVA aerosol challenge and measured 2 days post-challenge by cell differential count assay. Format: functional, organism-based.
Data set [16] is described as follows: Half life in rat at 0.5 mg/kg, iv. The class given is ADME, organism-based. The note with it: in vivo.
Data set [17] in a line: Stability in mouse plasma assessed as compound remaining level at 120 mins. Format: ADME, cell-free. The note with it: 2 h.
Data set [18] can be described thus: Tmax in rat at 10 mg/kg, ip. The class given is ADME, organism-based. Conditions: in vivo. The procedure, abridged: as §1
Data set [19] concerns the target T1, P2Y purinoceptor 14. In words: cell-based. The source holds these as a separate data set.
The nature of data set [20]: Stability in human plasma assessed as compound remaining level at 120 mins. The class given is ADME, cell-free. The note with it: 2 h.
A short description of data set [21]: Aqueous solubility at pH 7.4 by pION method. Format: physicochemical. The note with it: aqueous, read-out: solubility. The gist of the method:
as §2

Data set [22] can be described thus: Half life in rat liver microsomes. The class given is ADME, Microsome.
A short description of data set [23]: Half life in rat at 1 mg/kg, ip. The class given is ADME, organism-based. The note with it: in vivo.

Usually solubility stands for the dissolved amount per volume that the medium holds. A word on the IC50: it is the concentration that inhibits the measured activity by half. Lower therefore signals greater potency in that assay. Broadly, the Cmax is the highest concentration seen after dosing. By bioavailability is commonly meant the share of a dose that reaches the circulation, judged against a reference dose that is usually intravenous. High values mean much systemic uptake, low ones little systemic uptake. For orientation: half-life means how long it takes for the measured level to halve. Lower therefore signals fast loss. What is called Tmax is the time at which the peak concentration occurs. In data set [1], `O=C(O)c1cc(-c2ccc(C34CCN(CC3)CC4)cc2)c2ccc(-c3ccc(C(F)(F)F)cc3)cc2c1` had a concentration at 4 h of 292 nM. Also, the solubility is 1 mg/mL (≈ 1990 µM) in data set [2], 1.5 to 14.3 µg/mL (≈ 2.99 to 28.5 µM) in [12] and 0.44 to 0.55 µg/mL (≈ 0.877 to 1.1 µM) in data set [21]. Besides, the IC50 is 38.1 nM in data set [3]; 21.4 nM in [4]; 57 nM in data set [6]; > 20 µM in data set [7]; 84.5 nM in data set [19]. Besides, the t1/2 in data set [5] was > 240 min; in data set [9], 67.2 min; in data set [22], 80 min. In addition, the Cmax in [8] was 900 ng/mL. The Drug uptake in [10] fell in the range of 200 to 400 ng/kg. Moreover, in [11], the “fold change (FC)” value was determined as 1.24. The same molecule came in with a bioavailability in [13] of 100%. The molecule further gave a concentration at 2 h in data set [14] of 165 nM. The result in data set [15] was Active. For the same molecule, the half-life in data set [16] was 208 min; in data set [23], 306 min. The Stability in data set [17] and in data set [20] was 100% throughout. For the same molecule, the Tmax in [18] fell in the range of 3 to 4 h.

The values above are taken from ChEMBL document CHEMBL4619807, “Exploration of Alternative Scaffolds for P2Y14 Receptor Antagonists Containing a Biaryl Core” (J Med Chem, 2020).
